Assay [1] addresses T1, Nitric oxide synthase, inducible (Homo sapiens, UniProt P35228). The assay can be described thus: Inhibition of cytokine-induced iNOS activity in human DLD1 cells at 10 uM after 24 hrs. The format is cell-based. The settings on record: DLD-1.
Assay [2] concerns the target T1, Nitric oxide synthase, inducible. Nature of the assay: Inhibition of human iNOS expressed in human DLD1 cells at 10 uM after 1 hr. The format is cell-based. The settings on record: DLD-1.
For assay [3] the target is unchanged. Nature of the assay: Inhibition of human iNOS expressed in human DLD1 cells after 1 hr. Type of assay: cell-based, DLD-1. In a few lines: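 Human iNOS endogenously expressed in DLD-1 cells, eight compound concentrations. Incubated 1 h at 37 °C in 50 mM Hepes with 10 nM [3H]arginine, [14C]citrulline internal standard, β-NADP+, G6P, MgCl2, G6P dehydrogenase, FAD, FMN and BH4. [3H]citrulline was separated on cation-exchange resin and counted; AMT defined background.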

The species named for a further assay is Homo sapiens. Nature of the assay: Selectivity for human eNOS to human iNOS. Put shortly: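 Ratio of eNOS IC50 to iNOS IC50, both from [3H]arginine→[3H]citrulline conversion. iNOS was endogenous to DLD-1 cells; eNOS was human recombinant expressed in SF9 cells. Each used 10 nM [3H]arginine with NADP+/G6P/FAD/FMN/BH4 cofactors in 50 mM Hepes for 1 h at 37 °C. The eNOS reaction also had calmodulin, CaCl2 and glutathione. Citrulline was separated by cation exchange and counted. IC50s came from eight concentrations, as geometric means of ≥3 runs.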

Assay [4] has as its target T1, Nitric oxide synthase, inducible. The assay can be described thus: Inhibition of cytokine-induced iNOS activity in human DLD1 cells after 24 hrs. The format is cell-based, DLD-1. Put shortly: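 DLD-1 cells were seeded 3 days ahead, then given fresh medium with 20 ng/mL IFNγ, 4 ng/mL TNFα, 2 ng/mL IL1β and 1 mM L-arginine. Compound titrations in 50 mM Hepes pH 7.4 were added at eight concentrations for 24 h at 37 °C, 5% CO2. Nitrite was read with Griess reagent at 540 nm.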

Assay [5] has as its target T2, Nitric oxide synthase 3 (Homo sapiens) (UniProt P29474).
T2 sequence (whole entry): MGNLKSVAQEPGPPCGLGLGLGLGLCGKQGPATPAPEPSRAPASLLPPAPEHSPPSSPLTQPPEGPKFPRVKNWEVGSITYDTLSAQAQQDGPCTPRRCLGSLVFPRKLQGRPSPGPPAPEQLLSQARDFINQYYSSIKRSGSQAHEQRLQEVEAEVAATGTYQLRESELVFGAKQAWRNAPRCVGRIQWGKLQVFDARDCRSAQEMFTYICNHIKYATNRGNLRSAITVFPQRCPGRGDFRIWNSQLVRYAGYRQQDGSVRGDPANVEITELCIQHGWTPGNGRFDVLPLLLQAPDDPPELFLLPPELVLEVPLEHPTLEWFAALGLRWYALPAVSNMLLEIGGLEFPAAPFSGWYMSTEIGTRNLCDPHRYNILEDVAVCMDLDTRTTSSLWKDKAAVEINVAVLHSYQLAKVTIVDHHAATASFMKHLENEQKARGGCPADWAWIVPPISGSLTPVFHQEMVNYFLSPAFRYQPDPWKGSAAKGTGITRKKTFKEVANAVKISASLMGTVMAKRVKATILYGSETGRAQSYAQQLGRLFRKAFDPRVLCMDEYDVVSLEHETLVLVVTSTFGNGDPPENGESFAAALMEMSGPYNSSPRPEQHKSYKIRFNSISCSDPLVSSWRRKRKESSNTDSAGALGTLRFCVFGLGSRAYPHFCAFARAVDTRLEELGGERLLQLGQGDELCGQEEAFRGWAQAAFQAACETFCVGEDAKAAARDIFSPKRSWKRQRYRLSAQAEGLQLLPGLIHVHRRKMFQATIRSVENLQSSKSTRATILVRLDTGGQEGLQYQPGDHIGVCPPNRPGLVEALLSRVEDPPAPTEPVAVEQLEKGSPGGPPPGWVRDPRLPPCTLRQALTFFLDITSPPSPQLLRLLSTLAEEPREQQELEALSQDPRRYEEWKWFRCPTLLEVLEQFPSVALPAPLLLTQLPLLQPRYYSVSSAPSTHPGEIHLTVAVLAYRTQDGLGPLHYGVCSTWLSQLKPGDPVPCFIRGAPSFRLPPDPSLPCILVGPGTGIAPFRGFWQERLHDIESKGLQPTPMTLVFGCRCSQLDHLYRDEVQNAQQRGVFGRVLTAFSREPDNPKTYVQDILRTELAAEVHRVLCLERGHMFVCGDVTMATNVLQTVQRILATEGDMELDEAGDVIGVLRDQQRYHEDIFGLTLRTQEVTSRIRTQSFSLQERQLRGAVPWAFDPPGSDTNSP
The assay can be described thus: Inhibition of human eNOS expressed in insect SF9 cells at 10 uM after 1 hr.

The target in assay [6] is T3, Nitric oxide synthase 1 (Homo sapiens, UniProt P29475). The assay can be described thus: Inhibition of human nNOS expressed in insect SF9 cells at 10 uM after 1 hr. In a few lines: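 Human recombinant nNOS expressed in SF9 cells, incubated with test compound, 10 nM [3H]arginine and [14C]citrulline (80–120 nM) internal standard in 50 mM Hepes for 1 h at 37 °C. Cofactors were β-NADP+, G6P, MgCl2, G6P dehydrogenase, FAD, FMN, BH4, 25 nM calmodulin, 0.5 mM CaCl2 and 3.5 mM glutathione. After MES stop and cation-exchange filtration, [3H]citrulline was counted; background came from 10 µM AMT.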
T3 sequence (P29475 whole entry): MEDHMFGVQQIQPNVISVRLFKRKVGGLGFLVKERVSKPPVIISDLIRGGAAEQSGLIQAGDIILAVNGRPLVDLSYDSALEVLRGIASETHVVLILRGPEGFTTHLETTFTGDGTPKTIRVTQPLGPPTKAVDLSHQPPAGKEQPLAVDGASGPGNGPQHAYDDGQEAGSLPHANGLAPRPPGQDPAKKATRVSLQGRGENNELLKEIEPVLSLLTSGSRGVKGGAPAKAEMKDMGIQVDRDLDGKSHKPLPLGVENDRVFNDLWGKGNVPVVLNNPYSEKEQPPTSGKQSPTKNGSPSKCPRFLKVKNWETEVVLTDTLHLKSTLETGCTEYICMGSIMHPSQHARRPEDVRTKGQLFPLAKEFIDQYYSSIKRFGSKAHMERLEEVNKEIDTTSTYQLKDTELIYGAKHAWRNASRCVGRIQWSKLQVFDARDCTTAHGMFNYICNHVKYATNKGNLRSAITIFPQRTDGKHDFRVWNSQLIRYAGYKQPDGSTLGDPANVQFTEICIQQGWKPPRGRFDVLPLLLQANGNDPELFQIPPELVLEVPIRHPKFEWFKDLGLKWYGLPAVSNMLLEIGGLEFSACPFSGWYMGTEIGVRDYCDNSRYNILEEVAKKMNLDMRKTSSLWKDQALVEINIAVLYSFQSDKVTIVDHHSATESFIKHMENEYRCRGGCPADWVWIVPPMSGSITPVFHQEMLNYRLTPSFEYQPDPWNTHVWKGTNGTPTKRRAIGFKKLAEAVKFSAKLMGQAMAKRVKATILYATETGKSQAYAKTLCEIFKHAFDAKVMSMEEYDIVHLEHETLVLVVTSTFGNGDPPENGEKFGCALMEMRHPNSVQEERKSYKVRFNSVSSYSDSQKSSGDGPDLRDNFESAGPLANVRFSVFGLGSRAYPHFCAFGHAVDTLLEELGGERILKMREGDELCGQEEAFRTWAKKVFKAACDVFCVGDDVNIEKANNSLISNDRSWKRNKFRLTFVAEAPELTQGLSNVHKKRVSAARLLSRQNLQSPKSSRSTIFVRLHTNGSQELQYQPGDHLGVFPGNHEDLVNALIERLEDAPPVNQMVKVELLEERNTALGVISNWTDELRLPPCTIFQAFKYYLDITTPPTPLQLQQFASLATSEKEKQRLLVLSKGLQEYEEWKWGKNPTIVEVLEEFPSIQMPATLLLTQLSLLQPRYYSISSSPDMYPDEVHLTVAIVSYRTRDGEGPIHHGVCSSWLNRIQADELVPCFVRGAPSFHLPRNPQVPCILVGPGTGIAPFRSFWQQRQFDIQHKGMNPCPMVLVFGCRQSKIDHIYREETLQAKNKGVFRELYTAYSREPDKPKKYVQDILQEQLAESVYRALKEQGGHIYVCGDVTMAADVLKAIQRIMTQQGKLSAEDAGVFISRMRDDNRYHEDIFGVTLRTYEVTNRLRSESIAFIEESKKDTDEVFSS

For assay [7], the target named is T3, Nitric oxide synthase 1. The assay can be described thus: Inhibition of human nNOS expressed in insect SF9 cells after 1 hr.
Another assay has as its target T4, Nitric oxide synthase 3 (Homo sapiens, UniProt P29474).
T4 sequence (P29474 whole entry): T2 sequence (whole entry)
The assay can be described thus: Inhibition of human eNOS expressed in insect SF9 cells after 1 hr. Put shortly:
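Human recombinant eNOS from SF9 cells, tested at eight concentrations. Conditions: 10 nM [3H]arginine with NADP+/G6P/G6PDH, MgCl2, FAD, FMN, BH4, plus 25 nM calmodulin, 0.5 mM CaCl2 and 3.5 mM glutathione, in 50 mM Hepes for 1 h at 37 °C. Citrulline was resin-separated and counted, with AMT background. IC50 from one-site fit, geometric mean of ≥3 runs.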

The term inhibition denotes the change of the read-out against control, counted positive when it falls. Low readings indicate little suppression, high ones strong suppression. One may read the IC50 as the concentration needed to halve the response being measured.

T1 sequence (P35228 whole entry): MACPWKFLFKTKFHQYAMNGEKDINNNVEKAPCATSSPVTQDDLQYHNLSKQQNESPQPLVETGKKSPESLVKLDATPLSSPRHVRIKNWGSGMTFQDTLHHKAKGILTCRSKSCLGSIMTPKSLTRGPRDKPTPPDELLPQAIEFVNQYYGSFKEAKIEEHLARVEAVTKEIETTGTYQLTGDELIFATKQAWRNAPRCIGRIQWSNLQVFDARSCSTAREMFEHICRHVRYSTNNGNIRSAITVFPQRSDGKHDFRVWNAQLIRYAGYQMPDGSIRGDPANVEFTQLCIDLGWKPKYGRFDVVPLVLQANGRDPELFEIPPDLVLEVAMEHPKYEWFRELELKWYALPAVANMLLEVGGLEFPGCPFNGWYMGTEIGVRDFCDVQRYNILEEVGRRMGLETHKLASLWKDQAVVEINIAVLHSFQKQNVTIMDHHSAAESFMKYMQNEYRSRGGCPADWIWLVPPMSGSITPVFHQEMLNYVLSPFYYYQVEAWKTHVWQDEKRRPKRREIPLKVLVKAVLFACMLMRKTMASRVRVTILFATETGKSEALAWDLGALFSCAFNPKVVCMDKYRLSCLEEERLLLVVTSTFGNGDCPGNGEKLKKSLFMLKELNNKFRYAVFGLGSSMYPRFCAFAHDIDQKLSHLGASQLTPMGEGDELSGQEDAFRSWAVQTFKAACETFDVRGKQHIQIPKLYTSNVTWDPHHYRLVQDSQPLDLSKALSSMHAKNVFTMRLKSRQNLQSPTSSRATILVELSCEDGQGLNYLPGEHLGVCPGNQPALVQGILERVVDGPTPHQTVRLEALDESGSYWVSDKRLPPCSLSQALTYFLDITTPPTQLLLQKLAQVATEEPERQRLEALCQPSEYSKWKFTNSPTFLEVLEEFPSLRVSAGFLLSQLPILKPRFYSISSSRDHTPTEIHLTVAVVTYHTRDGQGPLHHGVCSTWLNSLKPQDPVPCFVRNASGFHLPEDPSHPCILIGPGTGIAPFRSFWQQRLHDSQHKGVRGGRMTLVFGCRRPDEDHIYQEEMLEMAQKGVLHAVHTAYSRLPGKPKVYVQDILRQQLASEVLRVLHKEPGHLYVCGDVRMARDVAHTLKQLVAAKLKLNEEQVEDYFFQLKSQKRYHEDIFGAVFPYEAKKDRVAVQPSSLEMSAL

On to `CN1CCC(N(C)Cc2cc([N+](=O)[O-])ccc2Cl)CC1`, for which the inhibition in [1] and in assay [2] was below 15% throughout.
As for `N#Cc1ccc(Cl)cc1CN(c1ccccc1)C1CCNCC1`, the IC50 stood at 660 nM in [3] and 8000 nM in assay [4]. The Ratio IC50 in the assay listed under Homo sapiens was above 15. Further, the inhibition in [5] stood at 0%; against Nitric oxide synthase 1 [6], 33%.
As for `N#Cc1ccc(Cl)cc1CN(C1CCCC1)C1CCNCC1`, the results for the IC50 in [3] and in assay [4] were 1500 nM and 6700 nM, respectively. In the assay listed under Homo sapiens, the Ratio IC50 was above 7. The values for the inhibition (in assay [5]; on Nitric oxide synthase 1 [6]) were 1% and 24%, respectively.
As to `CN1CCC(N(C)Cc2ccccc2[N+](=O)[O-])CC1`, the inhibition in assay [1] and in [2] was below 15% in each case.
As to `CC(=N)NCCSCC[C@H](N)C(=O)O` [GW-274150], the IC50 came to 220 nM in [3] and 8400 nM against Nitric oxide synthase 1 [7]. The Ratio IC50 in the assay filed under Homo sapiens was above 45. Besides, the results for the inhibition in assay [1] and in assay [5] were 26% and below 15%, respectively.
On to `CN(Cc1cc(Cl)ccc1C#N)C1CCNC1` (stereo unspecified), for which the IC50 at Nitric oxide synthase 3 worked out at 4000 nM; in [3], 1200 nM; at Nitric oxide synthase 1 [7] it was 1200 nM. Moreover, in the assay filed under Homo sapiens, the Ratio IC50 worked out at 3. This compound gave an inhibition in assay [1] of 33%.
In the case of `CN1CCC(N(C)Cc2ccccc2)CC1`, the inhibition in assay [1] and in assay [2] was below 15% each time.

The values are drawn from ChEMBL document CHEMBL1142258, “Discovery of a series of aminopiperidines as novel iNOS inhibitors” (Bioorg Med Chem Lett, 2008).
